Bioassay records (PubChem BioAssay)
Only some compounds are listed: those with a hit (about 0.59% of all), similar ones and a draw of the others.
V1R ag counter: agonists of human V1a receptor, primary screen, counter-screen for OXTR agonist project, fluorescence, CHO-V1R cells. Vasopressin V1a receptor (Homo sapiens), P37288. Fluo-8 calcium fluorescence, agonist mode; 0% DMSO, 100% 3 nM vasopressin. activation, % at 3 µM. actives 0.25% (n = 320,000). AID 2797, 2010;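 active means activation above the mean activation of all tested compounds plus 3 SD, per screening run, cut at about 20% in these data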;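 further: signal is peak over basal fluorescence ratio across a 100 second FLIPR read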
TRPML3 ag: human TRPML3 channel agonists, primary screen, cell-based, HEK293 TRPML3-YFP, Fluo-8 calcium fluorescence, 3 µM. Mucolipin-3 (Homo sapiens), Q8TDD5. 100% = the carbachol control signal. activation, % at 3 µM. actives 0.29% (n = 220,000);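 active means activation above its plate's cutoff, the mean activation of the plate's test wells plus 3 SD, cut at about 12% in these data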;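 further: 0% = DMSO only wells and 100% = carbachol wells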
Target sequence (Q8TDD5 whole entry, looked up): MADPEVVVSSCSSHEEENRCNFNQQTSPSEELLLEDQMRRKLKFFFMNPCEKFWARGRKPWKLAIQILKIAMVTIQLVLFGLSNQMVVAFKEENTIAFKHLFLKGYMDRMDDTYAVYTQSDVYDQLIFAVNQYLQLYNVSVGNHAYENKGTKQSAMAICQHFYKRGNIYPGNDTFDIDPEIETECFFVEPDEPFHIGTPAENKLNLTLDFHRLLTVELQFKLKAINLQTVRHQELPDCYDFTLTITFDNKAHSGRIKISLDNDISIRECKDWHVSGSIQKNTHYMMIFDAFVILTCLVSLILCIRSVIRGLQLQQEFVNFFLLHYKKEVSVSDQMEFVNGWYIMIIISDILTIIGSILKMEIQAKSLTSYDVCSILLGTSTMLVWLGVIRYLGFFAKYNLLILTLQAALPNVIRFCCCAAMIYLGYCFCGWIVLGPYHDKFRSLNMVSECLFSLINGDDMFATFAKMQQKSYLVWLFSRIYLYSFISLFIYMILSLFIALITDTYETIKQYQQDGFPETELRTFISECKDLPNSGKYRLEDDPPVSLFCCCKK
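Test system – HEK293 line with stable expression of human TRPML3-YFP channel · Control set – carbachol 87 µM final as high control (100%), DMSO as low control (0%) · Signal – Fluo-8 calcium dye fluorescence, ex 470-495, em 515-575 nm · Incubation – 1-h 37 °C dye load, 5-s basal, 120-s post-compound reads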
OXTR ag: human OXTR agonists, primary screen, fluorescence, CHO-OTR cells, Fluo-8 calcium | actives 0.32% (n = 320,000) | Oxytocin receptor (Homo sapiens), P30559 | Fluo-8 calcium fluorescence; normalized: DMSO 0%, oxytocin 100% | activation, % at 3 µM;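 active means activation above the mean of all tested compounds plus 3 SD, cutoff set per screening run, cut at about 20% in these data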;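 further: peak over basal fluorescence ratio from a 100 s FLIPR kinetic read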
OXTR potentiator: human OXTR potentiators, primary screen, fluorescence, CHO-OTR cells, Fluo-8 calcium; Fluo-8 calcium fluorescence, potentiator mode; 0% = oxytocin EC15, 100% = EC100; Oxytocin receptor (Homo sapiens), P30559; activation, % at 3 µM; actives 0.061% (n = 320,000); AID 2445, 2010;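 active means activation above that plate's cutoff, the mean activation of tested compounds plus 3 SD, cut at about 6.6% in these data, passing the limit was not always enough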;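 further: 100% uses oxytocin at 75 nM as the full agonist control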
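System: human OTR in CHO cells; Also added: sub-maximal oxytocin, roughly EC15; Timing: compound 6 min at room temperature before oxytocin, 100 s read; Technique: Fluo-8 intracellular calcium fluorescence, ex 470-495, em 515-575 nm; Controls: oxytocin EC15 low and EC100 high; Replication: singlicate.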
zfTRPN1 agonist: zebrafish TRPN1 channel agonists, primary screen, cell-based, HEK293, calcium fluorescence; activation, % at 3 µM; HEK293 zebrafish TRPN1-YFP, Fluo-8 calcium fluorescence; 100% = response to 87 µM carbachol; actives 0.18% (n = 220,000); transient receptor potential cation channel N1 (TRPN1/NompC), Danio rerio; AID 1424, 2008;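 active means activation above its plate's cutoff, the mean activation of test wells on that plate plus 3 SD, cut at about 19% in these data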;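 further: 0% = DMSO alone and 100% = 87 µM carbachol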
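Material – zebrafish TRPN1-YFP in HEK293 cells · Doses – 3 µM single point · Schedule – dye 1 h 37 °C plus 30 min RT · Signal – Fluo-8 calcium fluorescence, excitation 470-495 nm, emission 515-575 nm · Read-out – % activation versus carbachol response · Control set – carbachol high, DMSO low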
OXTR pot cf: human OXTR potentiators, confirmation, fluorescence, CHO-OTR cells, triplicate. AID 434985, 2010. activation, % at 3 µM. shares compounds with OXTR potentiator. Fluo-8 calcium fluorescence, potentiation; scaled from low-dose to maximal oxytocin. 180 tested, under 10 active;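 active means mean percent activation over triplicates above a cutoff set from solvent-only control plates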;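 further: compounds tested in the presence of an EC15 dose of oxytocin; 0% = EC15 oxytocin with DMSO and 100% = EC100 oxytocin with DMSO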
Active calls of the source: *.

Cc1cc(C)n(-c2nc(Nc3ccccc3)nc(-n3nc(C)cc3C)n2)n1 was read as V1R ag counter 0, TRPML3 ag 1, OXTR ag 0, OXTR potentiator -7 and zfTRPN1 agonist 1.
`O=C(O)c1ccc2c(c1)C(=O)N(Cc1ccc3c(c1)OCO3)C2=O` gave V1R ag counter 0, TRPML3 ag 0, OXTR ag 0, OXTR potentiator 11*, zfTRPN1 agonist 1 and OXTR pot cf -5.
CC(NC(=O)c1ccccc1F)C1CC1 (centres undefined) was read as V1R ag counter 1, OXTR ag 1 and OXTR potentiator -5.
For Cc1ccc(CNC(=O)c2cccc3c2C(=O)c2ccc(N4CCOCC4)cc2S3(=O)=O)cc1 the results were V1R ag counter 2, OXTR ag 1 and OXTR potentiator -6.
COc1ccc([N+](=O)[O-])cc1-n1cccc1 was read as V1R ag counter 0, TRPML3 ag 0, OXTR ag 0, OXTR potentiator 13*, zfTRPN1 agonist 0 and OXTR pot cf -7.
For O=C1c2cccc3cccc(c23)C(=O)N1c1ccc(O)cc1 the results were V1R ag counter -1, OXTR ag 0 and OXTR potentiator 2.
`Cc1c(NC(=O)CSc2ccccc2F)c(=O)n(-c2ccccc2)n1C` gave V1R ag counter 1, TRPML3 ag 0, OXTR ag 1, OXTR potentiator 11 and zfTRPN1 agonist 0.
`COC(=O)Cn1c(=NC(=O)CSCC(=O)NC2CCCCC2)sc2cc(OC)ccc21` gave V1R ag counter -1, TRPML3 ag 0, OXTR ag -1, OXTR potentiator 17*, zfTRPN1 agonist 1 and OXTR pot cf -4.
Screening CCOc1ccc(-c2c(C(=O)N/N=C/c3cccs3)nnn2-c2nonc2N)cc1 returned V1R ag counter 14, OXTR ag 12 and OXTR potentiator 0.
For Cc1sc(NC(=O)CS(=O)(=O)c2ccccc2)c(C(N)=O)c1C the results were V1R ag counter 0, OXTR ag -1, OXTR potentiator 8.1* and OXTR pot cf -8.
For CCN(CC(=O)Nc1c(F)cccc1F)C(=O)/C=C/c1ccc2ccccc2n1 the results were V1R ag counter 0, OXTR ag 0, OXTR potentiator 21* and OXTR pot cf -5.
COc1ccc(-n2nc(C(=O)NCC(=O)N3CCN(c4cccc(Cl)c4)CC3)c3ccccc3c2=O)c(OC)c1 was read as V1R ag counter -1, OXTR ag 0 and OXTR potentiator -8.
CCOC(=O)c1c(C)nc2c(c1-c1cc(OC)c(OC)c(OC)c1)C(=O)c1ccccc1-2 was read as V1R ag counter -1, TRPML3 ag 0, OXTR ag -2, OXTR potentiator 11*, zfTRPN1 agonist -2 and OXTR pot cf -8.
For Cc1cccc(/N=C/c2sc3ccccc3c2O)n1 the results were V1R ag counter 3, TRPML3 ag 1, OXTR ag 1, OXTR potentiator -18 and zfTRPN1 agonist 2.
Screening Cc1oc(-c2ccc(Cl)cc2)nc1CS(=O)CC(=O)NCc1ccco1 (centres undefined) returned V1R ag counter 1, OXTR ag -1, OXTR potentiator 7.9* and OXTR pot cf -8.
For Cc1ccc(N(C(=O)CNC(=O)c2ccco2)C(C(=O)NC2CCCCC2)c2ccncc2)c(C)c1 (centres undefined) the results were V1R ag counter 0, OXTR ag 1 and OXTR potentiator -4.
For COc1ccc(NC(=O)CC(C)c2ccccc2)cc1S(=O)(=O)N1CCOCC1 (centres undefined) the results were V1R ag counter 3, OXTR ag 1 and OXTR potentiator -4.
`O=C1c2nccnc2C(=O)N1c1ccc(F)cc1` gave V1R ag counter 1, TRPML3 ag 1, OXTR ag 1, OXTR potentiator 10*, zfTRPN1 agonist 1 and OXTR pot cf -1.
`CC1=C(C(=O)OC(C)C)C(c2cccs2)NC(=O)N1` (centres undefined) gave V1R ag counter 0, TRPML3 ag 1, OXTR ag 1, OXTR potentiator 9.9*, zfTRPN1 agonist 0 and OXTR pot cf -5.
For COc1ccc2c(c1)OC[C@H]1[C@H]2N2C(=O)c3cc(F)ccc3NC(=O)[C@@]2(C)[C@H]1c1ccccc1 the results were V1R ag counter 2, OXTR ag 2, OXTR potentiator 13* and OXTR pot cf -8.
Screening CN(Cc1nc2ccccc2c(=O)[nH]1)C(=O)c1ccc(S(=O)(=O)N2CCCC2)cc1 returned V1R ag counter 0, OXTR ag 3, OXTR potentiator 13* and OXTR pot cf -3.
Screening C=C(C)Cn1c(CN(C)Cc2ccccc2)nc2c1c(=O)n(C)c(=O)n2C returned V1R ag counter 9, OXTR ag 5 and OXTR potentiator -11.
Screening CCOC(=O)c1ccc(NC(=S)N2CCC(O)CC2)cc1 returned V1R ag counter -1, TRPML3 ag 1, OXTR ag 0, OXTR potentiator -3 and zfTRPN1 agonist 3.
CCOc1ccc(N2CC(C(=O)Nc3ccccc3N3CCCC3)CC2=O)cc1 (centres undefined) was read as V1R ag counter 1, OXTR ag 0 and OXTR potentiator -1.
Screening CCCN(c1nc(C)cc(OC)n1)S(=O)(=O)c1ccccc1 returned V1R ag counter -1, TRPML3 ag 1, OXTR ag -2, OXTR potentiator 13*, zfTRPN1 agonist -3 and OXTR pot cf -4.
`CN(CC(=O)Nc1ccc(F)cc1)C(=O)CSc1ccc2c(c1)OCCO2` gave V1R ag counter 0, OXTR ag 0 and OXTR potentiator -4.
Screening CCOc1ccc(-c2c(C(=O)N/N=C(\C)c3ccccc3OC)nnn2-c2nonc2N)cc1 returned V1R ag counter 0, OXTR ag -1 and OXTR potentiator -19.
`Cc1ccc2c(c1)-n1c(nc3cc(Cl)ccc3c1=O)C(CC(C)C)NC2=O` (centres undefined) gave V1R ag counter 1, OXTR ag -1, OXTR potentiator 13* and OXTR pot cf 0.
Screening O=C(O)c1ccccc1C(=O)NCCc1c(C(=O)O)[nH]c2ccc(Cl)cc12 returned V1R ag counter 1, TRPML3 ag 1, OXTR ag 0, OXTR potentiator -2 and zfTRPN1 agonist 1.
